Assay results from ChEMBL document CHEMBL4196034, “Family-wide analysis of aminoacyl-sulfamoyl-3-deazaadenosine analogues as inhibitors of aminoacyl-tRNA synthetases” (Eur J Med Chem, 2018).
Activity calls are given as the source filed them. No cut-off for these calls is given here.

Columns and labels:
Pseudomonas aeruginosa = test: Antibacterial activity against Pseudomonas aeruginosa PAO1 up to 100 uM after 18 to 24 hrs by two fold serial dilution method; type: functional, organism-based
Method in brief: (§1)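 Broth microdilution, twofold series from 100 µM down to 0.39 µM, in LB medium. MIC50 was taken as the lowest concentration giving 50% growth inhibition after 18-24 h incubation at 37.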

Staphylococcus aureus = test: Antibacterial activity against Staphylococcus aureus ATCC 65381 up to 100 uM after 18 to 24 hrs by two fold serial dilution method; type: functional, organism-based; method in brief: as §1
[1] = biological target: Isoleucine--tRNA ligase (Escherichia coli K-12) (UniProt P00956); test: (§2) Inhibition of Isoleucyl-tRNA synthetase in Escherichia coli K-12 BW28357 S30 extract assessed as reduction in tRNA aminoacylation at 2.5 uM preincubated for 5 mins followed by Escherichia coli tRNA and 14C-labeled isoleucine addition measured after 5 mins by liquid scintillation counting method relative to control
Sequence of Isoleucine--tRNA ligase (Escherichia coli K-12) (P00956 whole entry): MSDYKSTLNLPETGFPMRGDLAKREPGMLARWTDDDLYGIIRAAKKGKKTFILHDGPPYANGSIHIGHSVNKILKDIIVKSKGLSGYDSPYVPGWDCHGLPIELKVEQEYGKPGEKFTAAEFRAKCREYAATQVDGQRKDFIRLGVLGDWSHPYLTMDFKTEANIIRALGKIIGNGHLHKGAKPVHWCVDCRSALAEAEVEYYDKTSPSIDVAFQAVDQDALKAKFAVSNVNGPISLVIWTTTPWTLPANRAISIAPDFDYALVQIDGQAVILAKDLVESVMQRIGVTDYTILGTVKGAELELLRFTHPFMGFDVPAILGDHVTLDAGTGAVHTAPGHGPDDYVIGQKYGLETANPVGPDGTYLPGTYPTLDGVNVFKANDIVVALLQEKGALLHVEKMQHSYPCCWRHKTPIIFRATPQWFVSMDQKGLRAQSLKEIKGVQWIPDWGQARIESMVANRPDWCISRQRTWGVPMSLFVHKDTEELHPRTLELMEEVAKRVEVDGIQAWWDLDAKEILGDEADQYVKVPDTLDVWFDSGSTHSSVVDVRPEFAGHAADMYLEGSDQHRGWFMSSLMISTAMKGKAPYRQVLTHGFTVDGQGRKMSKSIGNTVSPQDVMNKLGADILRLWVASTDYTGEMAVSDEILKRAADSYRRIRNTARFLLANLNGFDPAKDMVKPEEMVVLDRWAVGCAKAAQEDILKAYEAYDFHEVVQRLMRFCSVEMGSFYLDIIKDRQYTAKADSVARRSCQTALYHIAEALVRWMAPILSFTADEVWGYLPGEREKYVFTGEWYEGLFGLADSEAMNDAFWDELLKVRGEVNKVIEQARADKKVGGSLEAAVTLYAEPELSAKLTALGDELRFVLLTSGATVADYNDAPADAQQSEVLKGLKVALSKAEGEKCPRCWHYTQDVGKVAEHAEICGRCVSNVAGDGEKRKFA
Method in brief: (§3)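 E. coli K-12 BW28357 cells were grown in LB to A600 0.5, washed in 20 mM Tris.HCl, 10 mM MgCl2, 100 mM KCl, pH 8.0, then sonicated in the same buffer plus 1 mM DTT. The lysate was spun at 15,000 g. Inhibitor (2.5 µM) was preincubated with extract for 5 min. Aminoacylation mix: 30 mM Tris pH 8.0, 5 g/L E. coli tRNA, 3 mM ATP, 8 mM MgCl2, 40 µM 14C-amino acid. Reaction ran at room temperature. TCA precipitation after 5 min, then scintillation counting. Activity was expressed relative to the no-compound control, average of three experiments.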

Isoleucine--tRNA ligase = Isoleucine--tRNA ligase (Escherichia coli K-12, UniProt P00956); test: (§4) Inhibition of Escherichia coli BL21(DE3) Isoleucyl-tRNA synthetase assessed as reduction in tRNA aminoacylation preincubated for 10 mins with Escherichia coli tRNA and 14C-labeled isoleucine followed by ATP addition by liquid scintillation counting method; conditions: read-out: Ki(app)
Sequence of Isoleucine--tRNA ligase (P00956 whole entry): as above
Method in brief: (§5)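 Purified E. coli aaRS, expressed in Rosetta 2 (DE3) pLysS: ileRS 50 nM, tyrRS 0.5 nM, leuRS 2.5 nM, aspRS, serRS and glyRS 2 nM each. Buffer was 20 mM Tris, 100 mM KCl, 10 mM MgCl2, 5 mM β-mercaptoethanol, pH 7.5. Enzyme was preincubated 10 min at 37°C with serially diluted compound, 50 µM 14C-amino acid, 2 mg/ml tRNA and pyrophosphatase. Reaction was started with 500 µM ATP and quenched within the linear zone, then TCA-precipitated and counted. Ki app came from Greco-Hakala fits.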

[2] = system: Staphylococcus epidermidis; test: Antibacterial activity against Staphylococcus epidermidis RP62A up to 100 uM after 18 to 24 hrs by two fold serial dilution method; type: functional, organism-based; method in brief: as §1
Escherichia coli = test: Antibacterial activity against Escherichia coli NCIB 8743 up to 100 uM after 18 to 24 hrs by two fold serial dilution method; type: functional, organism-based; method in brief: as §1
Kocuria rhizophila = test: Antibacterial activity against Kocuria rhizophila ATCC 9341 up to 100 uM after 18 to 24 hrs by two fold serial dilution method; type: functional, organism-based; conditions: DC2201; method in brief: as §1
Tyrosine--tRNA ligase = biological target: T1, Tyrosine--tRNA ligase (Escherichia coli (strain K12), UniProt P0AGJ9); test: Inhibition of Escherichia coli BL21(DE3) Tyrosyl-tRNA synthetase assessed as reduction in tRNA aminoacylation preincubated for 10 mins with Escherichia coli tRNA and 14C-labeled tyrosine followed by ATP addition by liquid scintillation counting method; conditions: read-out: Ki(app); method in brief: as §5
T1 sequence (P0AGJ9 whole entry): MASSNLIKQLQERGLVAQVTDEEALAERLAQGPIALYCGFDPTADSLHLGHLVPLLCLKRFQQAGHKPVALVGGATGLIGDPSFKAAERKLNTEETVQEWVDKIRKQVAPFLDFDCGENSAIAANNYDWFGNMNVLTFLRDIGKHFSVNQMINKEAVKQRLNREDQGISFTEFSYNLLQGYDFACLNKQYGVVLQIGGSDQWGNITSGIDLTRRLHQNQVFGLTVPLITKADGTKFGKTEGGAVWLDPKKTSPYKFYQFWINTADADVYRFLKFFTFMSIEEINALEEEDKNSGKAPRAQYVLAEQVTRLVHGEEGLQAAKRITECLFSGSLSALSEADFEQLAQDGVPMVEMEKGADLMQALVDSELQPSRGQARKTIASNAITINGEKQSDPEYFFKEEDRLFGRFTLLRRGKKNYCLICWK

[3] = biological target: T2, Tyrosine--tRNA ligase (Escherichia coli (strain K12)) (UniProt P0AGJ9); test: as §2, with “Tyrosyl-tRNA” for “Isoleucyl-tRNA”, “tyrosine” for “isoleucine”; method in brief: as §3
T2 sequence (whole entry): T1 sequence (P0AGJ9 whole entry)

Serine--tRNA ligase = Serine--tRNA ligase (Escherichia coli (strain K12), UniProt P0A8L1); test: Inhibition of Escherichia coli BL21(DE3) Seryl-tRNA synthetase assessed as reduction in tRNA aminoacylation preincubated for 10 mins with Escherichia coli tRNA and 14C-labeled serine followed by ATP addition by liquid scintillation counting method; conditions: read-out: Ki(app); method in brief: as §5
Sequence of Serine--tRNA ligase (P0A8L1 whole entry): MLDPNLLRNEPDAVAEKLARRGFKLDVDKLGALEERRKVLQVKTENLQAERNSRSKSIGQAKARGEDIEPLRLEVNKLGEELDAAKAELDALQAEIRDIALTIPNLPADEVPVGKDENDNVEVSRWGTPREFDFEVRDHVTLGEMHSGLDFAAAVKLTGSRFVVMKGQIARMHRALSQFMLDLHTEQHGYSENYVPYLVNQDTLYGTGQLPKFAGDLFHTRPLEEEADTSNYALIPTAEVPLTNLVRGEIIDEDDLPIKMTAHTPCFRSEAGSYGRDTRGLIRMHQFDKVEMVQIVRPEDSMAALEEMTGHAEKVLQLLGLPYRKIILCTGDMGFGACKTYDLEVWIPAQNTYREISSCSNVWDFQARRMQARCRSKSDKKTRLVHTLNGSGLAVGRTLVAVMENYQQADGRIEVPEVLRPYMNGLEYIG

[4] = biological target: Serine--tRNA ligase (Escherichia coli (strain K12)) (UniProt P0A8L1); test: Inhibition of Serine-tRNA synthetase in Escherichia coli K-12 BW28357 S30 extract assessed as reduction in tRNA aminoacylation at 2.5 uM preincubated for 5 mins followed by Escherichia coli tRNA and 14C-labeled serine addition measured after 5 mins by liquid scintillation counting method; method in brief: as §3
Sequence of Serine--tRNA ligase (Escherichia coli (strain K12)) (P0A8L1 whole entry, looked up): as the sequence (P0A8L1 whole entry) above

[5] = biological target: Aspartate--tRNA ligase (Escherichia coli (strain K12)) (UniProt P21889); test: Inhibition of Aspartate-tRNA synthetase in Escherichia coli K-12 BW28357 S30 extract assessed as reduction in tRNA aminoacylation at 2.5 uM preincubated for 5 mins followed by Escherichia coli tRNA and 14C-labeled aspartic acid addition measured after 5 mins by liquid scintillation counting method; method in brief: as §3
Sequence of Aspartate--tRNA ligase (Escherichia coli (strain K12)) (P21889 whole entry, looked up): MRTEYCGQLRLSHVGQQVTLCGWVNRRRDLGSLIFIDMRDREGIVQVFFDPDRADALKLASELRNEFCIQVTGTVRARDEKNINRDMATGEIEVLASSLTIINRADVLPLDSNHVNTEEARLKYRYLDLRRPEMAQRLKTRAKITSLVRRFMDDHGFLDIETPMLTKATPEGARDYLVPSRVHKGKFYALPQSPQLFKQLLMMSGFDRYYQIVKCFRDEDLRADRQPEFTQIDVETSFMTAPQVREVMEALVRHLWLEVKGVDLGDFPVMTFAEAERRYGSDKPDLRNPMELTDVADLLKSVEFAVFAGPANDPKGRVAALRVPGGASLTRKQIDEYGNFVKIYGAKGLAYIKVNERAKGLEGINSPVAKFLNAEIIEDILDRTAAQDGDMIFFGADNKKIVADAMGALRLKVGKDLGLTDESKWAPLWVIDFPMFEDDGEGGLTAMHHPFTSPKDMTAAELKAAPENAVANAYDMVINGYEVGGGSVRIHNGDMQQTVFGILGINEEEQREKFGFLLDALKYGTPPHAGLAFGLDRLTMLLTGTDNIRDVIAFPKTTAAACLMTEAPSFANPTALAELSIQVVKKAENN

Aspartate--tRNA ligase = Aspartate--tRNA ligase (Escherichia coli (strain K12), UniProt P21889); test: Inhibition of Escherichia coli BL21(DE3) Aspartyl-tRNA synthetase assessed as reduction in tRNA aminoacylation preincubated for 10 mins with Escherichia coli tRNA and 14C-labeled aspartic acid followed by ATP addition by liquid scintillation counting method; conditions: read-out: Ki(app); method in brief: as §5
Sequence of Aspartate--tRNA ligase (P21889 whole entry): as the sequence (P21889 whole entry, looked up) above

Escherichia coli K-12 = test: Inhibition of Glycyl-tRNA synthetase in Escherichia coli K-12 BW28357 S30 extract assessed as reduction in tRNA aminoacylation at 2.5 uM preincubated for 5 mins followed by Escherichia coli tRNA and 14C-labeled glycine addition measured after 5 mins by liquid scintillation counting method; method in brief: as §3
[6] = as §4, with “Glycine-tRNA” for “Isoleucyl-tRNA”, “synthetase alpha subunit/Glycine-tRNA synthetase beta subunit” for “synthetase”, “glycine” for “isoleucine”; conditions: read-out: Ki(app); method in brief: as §5
Leucine--tRNA ligase = Leucine--tRNA ligase (Escherichia coli (strain K12), UniProt P07813); test: Inhibition of Escherichia coli BL21(DE3) Leucyl-tRNA synthetase assessed as reduction in tRNA aminoacylation preincubated for 10 mins with Escherichia coli tRNA and 14C-labeled leucine followed by ATP addition by liquid scintillation counting method; conditions: read-out: Ki(app)
Sequence of Leucine--tRNA ligase (P07813 whole entry): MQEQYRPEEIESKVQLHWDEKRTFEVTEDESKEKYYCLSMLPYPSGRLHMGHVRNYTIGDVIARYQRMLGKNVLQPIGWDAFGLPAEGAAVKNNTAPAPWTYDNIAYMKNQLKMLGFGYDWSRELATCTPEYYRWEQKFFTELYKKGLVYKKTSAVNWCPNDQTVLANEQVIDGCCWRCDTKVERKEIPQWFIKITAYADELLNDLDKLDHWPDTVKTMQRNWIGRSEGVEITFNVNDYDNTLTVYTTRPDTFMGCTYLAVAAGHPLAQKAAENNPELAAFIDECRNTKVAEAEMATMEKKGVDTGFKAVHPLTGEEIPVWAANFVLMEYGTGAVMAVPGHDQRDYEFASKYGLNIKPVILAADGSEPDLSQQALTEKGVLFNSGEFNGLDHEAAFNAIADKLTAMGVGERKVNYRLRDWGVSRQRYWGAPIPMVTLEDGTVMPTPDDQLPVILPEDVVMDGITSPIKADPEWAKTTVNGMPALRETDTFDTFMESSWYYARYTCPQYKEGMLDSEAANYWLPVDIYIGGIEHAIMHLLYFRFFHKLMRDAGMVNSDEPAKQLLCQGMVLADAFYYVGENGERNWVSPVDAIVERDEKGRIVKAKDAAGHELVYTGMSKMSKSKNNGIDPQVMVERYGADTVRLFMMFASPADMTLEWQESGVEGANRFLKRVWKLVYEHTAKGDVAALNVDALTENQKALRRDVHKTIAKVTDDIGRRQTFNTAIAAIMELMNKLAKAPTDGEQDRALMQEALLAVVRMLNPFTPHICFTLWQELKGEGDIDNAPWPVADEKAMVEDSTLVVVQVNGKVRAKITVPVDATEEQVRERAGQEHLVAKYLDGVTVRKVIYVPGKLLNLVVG

inhibition [1] | Ki (Isoleucine--tRNA ligase) [nM] | Ki (Tyrosine--tRNA ligase) [nM] | inhibition [3] | Ki (Serine--tRNA ligase) [nM] | inhibition [4] | inhibition [5] | Ki (Aspartate--tRNA ligase) [nM] | inhibition (Escherichia coli K-12) | Ki (Leucine--tRNA ligase) [nM] | SMILES | Activity (Pseudomonas aeruginosa) | Activity (Staphylococcus aureus) | Activity [2] | Activity (Escherichia coli) | Activity (Kocuria rhizophila) | Ki [6] [nM]
Active | 1.92 | – | – | – | – | – | – | – | – | CC[C@H](C)[C@H](N)C(=O)NS(=O)(=O)OC[C@H]1O[C@@H](n2cnc3c(N)ncnc32)[C@H](O)[C@@H]1O | inactive | inactive | inactive | inactive | inactive | –
– | – | 2.93 | Active | – | – | – | – | – | – | Nc1ncnc2c1ncn2[C@@H]1O[C@H](COS(=O)(=O)NC(=O)[C@@H](N)Cc2ccc(O)cc2)[C@@H](O)[C@H]1O | inactive | inactive | inactive | inactive | inactive | –
– | – | – | – | 523 | inactive | – | – | – | – | Nc1nccc2c1ncn2[C@@H]1O[C@H](COS(=O)(=O)NC(=O)[C@@H](N)CO)[C@@H](O)[C@H]1O | inactive | inactive | inactive | inactive | inactive | –
– | – | – | – | – | – | inactive | 25.3 | – | – | Nc1nccc2c1ncn2[C@@H]1O[C@H](COS(=O)(=O)NC(=O)[C@@H](N)CC(=O)O)[C@@H](O)[C@H]1O | inactive | inactive | inactive | inactive | inactive | –
40 to 50% | 213 | – | – | – | – | – | – | – | – | CC[C@H](C)[C@H](N)C(=O)NS(=O)(=O)OC[C@H]1O[C@@H](n2cnc3c(N)nccc32)[C@H](O)[C@@H]1O | inactive | inactive | inactive | inactive | inactive | –
– | – | – | – | – | – | Active | 0.052 | – | – | Nc1ncnc2c1ncn2[C@@H]1O[C@H](COS(=O)(=O)NC(=O)[C@@H](N)CC(=O)O)[C@@H](O)[C@H]1O | inactive | inactive | inactive | inactive | inactive | –
– | – | 29.9 | 40 to 50% | – | – | – | – | – | – | Nc1nccc2c1ncn2[C@@H]1O[C@H](COS(=O)(=O)NC(=O)[C@@H](N)Cc2ccc(O)cc2)[C@@H](O)[C@H]1O | inactive | inactive | inactive | inactive | inactive | –
– | – | – | – | – | – | – | – | – | – | CC(C)C[C@H](N)C(=O)NS(=O)(=O)OC[C@H]1O[C@@H](n2cnc3c(N)ncnc32)[C@H](O)[C@@H]1O | inactive | inactive | inactive | inactive | inactive | –
– | – | – | – | 0.18 | Active | – | – | – | – | Nc1ncnc2c1ncn2[C@@H]1O[C@H](COS(=O)(=O)NC(=O)[C@@H](N)CO)[C@@H](O)[C@H]1O | inactive | inactive | inactive | inactive | inactive | –
– | – | – | – | – | – | – | – | inactive | – | NCC(=O)NS(=O)(=O)OC[C@H]1O[C@@H](n2cnc3c(N)nccc32)[C@H](O)[C@@H]1O | inactive | inactive | inactive | inactive | inactive | > 2000
– | – | – | – | – | – | – | – | – | 0.654 | CC(C)C[C@H](N)C(=O)NS(=O)(=O)OC[C@H]1O[C@@H](n2cnc3c(N)nccc32)[C@H](O)[C@@H]1O | inactive | inactive | inactive | inactive | inactive | –
– | – | – | – | – | – | – | – | Active | – | NCC(=O)NS(=O)(=O)OC[C@H]1O[C@@H](n2cnc3c(N)ncnc32)[C@H](O)[C@@H]1O | inactive | inactive | inactive | inactive | inactive | 148
